What was measured:
[1] = Lipophilicity, logD of compound in n-octanol and phosphate buffered saline by shake flask method; assay type: physicochemical
Outline: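 Shake-flask partition of the 11C-labeled compound between n-octanol and phosphate buffered saline; logD calculated from the distribution of radioactivity between phases.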

[2] = Drug uptake in CD1 mouse brain assessed as standard uptake value after 0.5 mins; assay type: ADME, tissue-based; conditions: in vivo
Outline: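 Dynamic PET acquisition in CD-1 mice over 60 min after radioligand injection; brain time–activity curves expressed as standard uptake value. Blocking arm pretreated with 2-phenylcyclopropan-1-amine (3 mg/kg); uptake compared by area under the curve.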

[3] = Drug uptake in iv dosed mouse brain after 5 to 60 mins; assay type: ADME, organism-based; conditions: in vivo
Outline: (§1)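 Ex vivo whole-body biodistribution in mice after intravenous radioligand injection. Tissues collected at 5, 15, 30 and 60 min; radioactivity expressed as %ID/g, mean ± SD, n = 4 per time point.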

[4] = Drug uptake in iv dosed mouse lung assessed as per gram of wet tissue measured after 5 to 60 mins; assay type: ADME, organism-based; conditions: read-out: Drug uptake; outline: as §1
[5] = Drug uptake in iv dosed mouse pancreas assessed as per gram of wet tissue measured after 5 to 60 mins; assay type: ADME, organism-based; conditions: read-out: Drug uptake; outline: as §1
[6] = Drug uptake in iv dosed mouse small intestine assessed as per gram of wet tissue measured after 5 to 60 mins; assay type: ADME, organism-based; conditions: read-out: Drug uptake; outline: as §1
[7] = Drug uptake in iv dosed mouse kidney assessed as per gram of wet tissue measured after 5 to 60 mins; assay type: ADME, organism-based; conditions: read-out: Drug uptake; outline: as §1
[8] = Drug uptake in dosed iv mouse liver assessed as per gram of wet tissue measured after 5 to 60 mins; assay type: ADME, organism-based; conditions: read-out: Drug uptake; outline: as §1
[9] = Tmax in iv dosed mouse small intestine; assay type: ADME, organism-based; outline: as §1
[10] = Stability in saline containing 5% ethanol assessed as compound radiolysis after 90 mins post formulation; assay type: physicochemical; conditions: buffer, 1.5 h
Outline: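 Radiotracer formulated in saline containing 5% ethanol and held for 90 min after formulation, then checked for radiolysis.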

[11] = target: Cholesterol 24-hydroxylase (Homo sapiens, UniProt Q9Y6A2); assay: Binding affinity to truncated d(2-50) 4His-tagged human CYP46A1 expressed in Escherichia coli DH5alpha as cholesterol-24 hydroxylation using cholesterol as substrate incubated for 30 mins in presence of NADPH cytochrome P450 oxidoreductase by gas chromatography-mass spectrometry
Chain of Cholesterol 24-hydroxylase (Q9Y6A2 whole entry, the tested form may be a part): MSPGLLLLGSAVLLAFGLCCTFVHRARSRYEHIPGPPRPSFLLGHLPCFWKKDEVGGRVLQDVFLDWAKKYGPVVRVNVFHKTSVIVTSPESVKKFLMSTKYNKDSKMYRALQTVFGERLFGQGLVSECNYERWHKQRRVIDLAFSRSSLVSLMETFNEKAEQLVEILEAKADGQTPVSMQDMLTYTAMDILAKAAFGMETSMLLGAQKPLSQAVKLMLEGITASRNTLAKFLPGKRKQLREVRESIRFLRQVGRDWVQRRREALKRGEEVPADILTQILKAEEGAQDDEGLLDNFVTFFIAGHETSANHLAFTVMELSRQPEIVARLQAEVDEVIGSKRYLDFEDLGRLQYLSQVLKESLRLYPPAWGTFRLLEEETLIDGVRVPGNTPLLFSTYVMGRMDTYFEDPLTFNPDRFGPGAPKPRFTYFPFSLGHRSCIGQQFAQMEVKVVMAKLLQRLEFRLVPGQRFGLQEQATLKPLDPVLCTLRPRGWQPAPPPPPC

Question: Which logD [1] does the source give for `O=[11C](NCc1ccccc1)N1CCN(c2cncnc2-c2ccccc2)CC1` here?
Answer: 3.05

Question: And the SUV [2]?
Answer: 0.42

Question: What about the Drug uptake [3] of the same compound?
Answer: Active

Question: What about the tissue uptake [4] of the same compound?
Answer: > 10 %ID/g

Question: And the tissue uptake [5]?
Answer: > 10 %ID/g

Question: What about the tissue uptake [6] of the same compound?
Answer: > 10 %ID/g

Question: And the tissue uptake [7]?
Answer: > 10 %ID/g

Question: What about the tissue uptake [8] of the same compound?
Answer: > 10 %ID/g

Question: And the Tmax [9]?
Answer: 30 min

Question: What about the Stability [10] of the same compound?
Answer: Stable

Question: With `O=C(NCc1ccccc1)N1CCN(c2cncnc2-c2ccccc2)CC1` as the compound, how does the Ki [11] read?
Answer: 7.3 µM

— ChEMBL document CHEMBL4627337, “Synthesis and pharmacokinetic study of a 11C-labeled cholesterol 24-hydroxylase inhibitor using 'in-loop' [11C]CO2 fixation method” (Bioorg Med Chem Lett, 2020)
